Key:
Assay type in all cases: functional, cell-based
Settings in all cases: Mus musculus
[1] = system: P388; assay: Effect was evaluated by implanting P388/DDP leukemia cells into B6D2F1 mice and treated for 1-7 days at 2 umol/ Kg dose
Method in brief: (§1)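 P388 or P388/DDP leukemia cells (10^6/mouse) implanted ip into B6D2F1 mice on day 0; 6 animals/group, 8 untreated controls. Complexes dissolved in water just before use, given ip. Read-out %T/C = median survival time ×100 of treated vs untreated; >125% taken as significant. P388/DDP subline raised in vivo by serial passage with single ip cis-DDP (20 µmol/kg) 2 days after implantation.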

[2] = system: P388; assay: Effect was evaluated by implanting P388/DDP leukemia cells into B6D2F1 mice and treated for 1 day at 193 umol/ Kg dose; method in brief: as §1
[3] = system: P388; assay: Inhibitory effect was evaluated on the growth of P388 cells
Method in brief: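 P388 cells (10^5 cells/mL, exponential growth) exposed to the platinum complexes at increasing concentrations for 1 h at 37 °C, drug removed, then grown 48 h more; cell number and viability counted by trypan blue exclusion. ID50 = 50% growth-inhibitory concentration; five experiments, each in triplicate, mean ± standard deviation.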

[4] = system: P388; assay: Effect was evaluated by implanting P388 cells into B6D2F1 mice and treated for 1 day at 26 umol/ Kg dose; method in brief: as §1
[5] = system: P388; assay: Effect was evaluated by implanting P388 cells into B6D2F1 mice and treated for 1-7 days at 2 umol/ Kg dose; method in brief: as §1
[6] = system: P388; assay: Effect was evaluated by implanting P388 cells into B6D2F1 mice and treated for 1 day at 193 umol/ Kg dose; method in brief: as §1

Sequence	T/C [1]	T/C [2]	ID50 [3]	T/C [4]	T/C [5]	T/C [6]
CISPLATIN	90%	95%	2.05 µM	202%	203%	
TRANSPLATIN		107%	85 µM			105%
